Measurements reported in ChEMBL document CHEMBL3351241, “Metabolic stability optimization and metabolite identification of 2,5-thiophene amide 17β-hydroxysteroid dehydrogenase type 2 inhibitors” (Eur J Med Chem, 2014).

How the values were obtained:
[1] = molecular target: T1, 17-beta-hydroxysteroid dehydrogenase type 1 (Homo sapiens, UniProt P14061); assay: Displacement of [3H]E1 from human placental cytosolic17beta-HSD1 after 10 mins by cell-free assay
T1 sequence (P14061 whole entry): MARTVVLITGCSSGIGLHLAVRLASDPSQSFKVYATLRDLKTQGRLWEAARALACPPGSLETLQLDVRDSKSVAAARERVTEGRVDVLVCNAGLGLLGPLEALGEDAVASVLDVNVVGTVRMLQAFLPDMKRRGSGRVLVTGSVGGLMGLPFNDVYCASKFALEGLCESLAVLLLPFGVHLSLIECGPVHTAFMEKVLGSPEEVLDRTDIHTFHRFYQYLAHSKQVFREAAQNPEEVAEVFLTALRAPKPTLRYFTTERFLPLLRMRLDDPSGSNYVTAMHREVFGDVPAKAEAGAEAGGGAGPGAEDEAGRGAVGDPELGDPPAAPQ
Summary of the method: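 Cytosolic 17β-HSD1 from human placenta, ammonium sulfate precipitated. Enzyme incubated with NADH 500 µM, test compound and unlabeled plus [3H]-E1 (final 500 nM) for 10 min at 37 °C. Reaction stopped with HgCl2 and extracted with ether. E1/E2 separated by C18 RP HPLC (acetonitrile/water 45:55) with radioflow detection. Activity taken as % conversion. Percent inhibition read at 1 µM.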

[2] = species: Homo sapiens; assay: Selectivity factor, ratio of IC50 for human placental cytosolic17beta-HSD1 to IC50 for human placental microsomal 17beta-HSD2
[3] = molecular target: T2, 17-beta-hydroxysteroid dehydrogenase type 2 (Homo sapiens, UniProt P37059); assay: Displacement of [3H]E2 from human placental microsomal 17beta-HSD2 after 20 mins by cell-free assay
T2 sequence (P37059 whole entry): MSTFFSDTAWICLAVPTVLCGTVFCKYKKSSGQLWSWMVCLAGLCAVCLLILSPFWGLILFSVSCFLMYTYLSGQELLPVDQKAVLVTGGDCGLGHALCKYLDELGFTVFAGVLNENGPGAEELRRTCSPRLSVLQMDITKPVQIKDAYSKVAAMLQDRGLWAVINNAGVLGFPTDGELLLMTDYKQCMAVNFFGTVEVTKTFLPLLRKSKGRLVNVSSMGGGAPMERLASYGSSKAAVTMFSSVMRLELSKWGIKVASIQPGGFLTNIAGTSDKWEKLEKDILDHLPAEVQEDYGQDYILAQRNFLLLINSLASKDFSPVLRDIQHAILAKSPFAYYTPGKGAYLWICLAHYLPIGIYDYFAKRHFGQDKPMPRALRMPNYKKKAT
Summary of the method: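 Microsomal 17β-HSD2 from human placenta, 150,000 g pellet. Started with unlabeled plus [3H]-E2 (final 500 nM), stopped after 20 min with HgCl2, ether-extracted. E1/E2 resolved by radio-HPLC, giving % conversion. Inhibition read at 1 µM.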

[4] = Drug metabolism in human liver microsome S9 fraction assessed as acid metabolite formation by LC-MS/MS analysis; format: ADME; settings: microsomes
[5] = Drug metabolism in human liver microsome S9 fraction assessed as didemethylation metabolite formation by LC-MS/MS analysis; format: ADME; settings: microsomes
[6] = Drug metabolism in human liver microsome S9 fraction assessed as di-hydroxylation metabolite formation by LC-MS/MS analysis; format: ADME; settings: microsomes
[7] = Drug metabolism in human liver microsome S9 fraction assessed as demethylation/hydroxylation metabolite formation by LC-MS/MS analysis; format: ADME; settings: microsomes
[8] = molecular target: T3, Estrogen receptor (Homo sapiens) (UniProt P03372); assay: Displacement of [3H]E2 from human recombinant ERalpha at 3 nM after 16 to 20 hrs by cell-free assay
T3 sequence (whole entry): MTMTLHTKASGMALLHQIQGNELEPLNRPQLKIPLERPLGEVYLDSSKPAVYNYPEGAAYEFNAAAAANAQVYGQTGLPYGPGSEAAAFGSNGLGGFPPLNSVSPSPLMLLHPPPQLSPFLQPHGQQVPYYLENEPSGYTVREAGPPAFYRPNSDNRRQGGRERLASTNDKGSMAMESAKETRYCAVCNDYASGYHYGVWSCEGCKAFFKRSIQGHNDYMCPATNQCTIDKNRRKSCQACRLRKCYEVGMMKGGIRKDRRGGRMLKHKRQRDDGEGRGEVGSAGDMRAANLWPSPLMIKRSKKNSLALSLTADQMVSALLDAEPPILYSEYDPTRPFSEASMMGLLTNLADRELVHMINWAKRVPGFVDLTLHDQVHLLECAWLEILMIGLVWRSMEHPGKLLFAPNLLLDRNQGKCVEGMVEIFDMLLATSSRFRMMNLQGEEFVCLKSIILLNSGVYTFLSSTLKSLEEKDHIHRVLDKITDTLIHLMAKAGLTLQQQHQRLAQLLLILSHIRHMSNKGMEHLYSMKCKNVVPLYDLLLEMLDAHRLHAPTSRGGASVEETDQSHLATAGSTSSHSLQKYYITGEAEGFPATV
Summary of the method: (§1)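 Recombinant human ERα (1 nM, [3H]-E2 3 nM) or ERβ (4 nM, [3H]-E2 10 nM) incubated with test compound, 5% DMSO final, for 16–20 h at 4 °C. Nonspecific binding set with 100-fold unlabeled E2. Complexes bound to hydroxyapatite, washed three times, counted by liquid scintillation. Compounds tested at 1000-fold the [3H]-E2 level (3 µM ERα, 10 µM ERβ). Below 50% displacement classed RBA <0.1%.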

[9] = molecular target: Estrogen receptor beta (Homo sapiens) (UniProt Q92731); assay: Displacement of [3H]E2 from human recombinant ERbeta at 10 nM after 16 to 20 hrs by cell-free assay; summary of the method: as §1
[10] = Half-life in human liver microsome S9 fraction at 1 uM up to 60 mins by LC-MS/MS analysis; format: ADME, microsomes
Summary of the method: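 Sampled at 0, 5, 15 and 60 min and quenched with 2 volumes cold acetonitrile containing internal standard. Remaining parent quantified by LC-MS/MS to give t1/2.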

[11] = Drug metabolism in human liver microsome S9 fraction treated with N-Methyl-N,5-bis(3-methylphenyl)thiophene-2-carboxamide by LC-MS/MS analysis; format: ADME; settings: microsomes
[12] = Half-life in human liver microsome S9 fraction at 3 uM up to 45 mins by LC-MS/MS analysis; format: ADME, microsomes

Sequence of Estrogen receptor beta (Homo sapiens) (Q92731 whole entry): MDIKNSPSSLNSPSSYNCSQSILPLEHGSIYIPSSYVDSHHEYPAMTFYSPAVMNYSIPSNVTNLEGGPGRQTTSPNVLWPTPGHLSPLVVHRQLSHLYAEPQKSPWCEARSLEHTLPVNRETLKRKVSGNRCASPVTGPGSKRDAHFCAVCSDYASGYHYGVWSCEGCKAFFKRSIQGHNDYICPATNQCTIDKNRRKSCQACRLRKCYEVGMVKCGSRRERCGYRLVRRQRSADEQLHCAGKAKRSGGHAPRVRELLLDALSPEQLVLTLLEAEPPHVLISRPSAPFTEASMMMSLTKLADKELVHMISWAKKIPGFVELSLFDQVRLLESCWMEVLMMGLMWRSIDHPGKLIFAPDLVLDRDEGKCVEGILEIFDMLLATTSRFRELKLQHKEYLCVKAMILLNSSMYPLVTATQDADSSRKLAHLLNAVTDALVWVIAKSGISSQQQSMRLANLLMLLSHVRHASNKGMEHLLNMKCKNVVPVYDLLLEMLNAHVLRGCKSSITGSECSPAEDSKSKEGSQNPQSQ

IC50 [1] [µM] | Ratio IC50 [2] | IC50 [3] [nM] | inhibition [8] [%] | inhibition [9] [%] | SMILES | further results
16.7 | 132 | 127 | – | – | COc1cc(-c2cccc(C)c2)sc1C(=O)N(C)c1cccc(C)c1 | –
– | – | – | – | – | COc1cccc(N(C)C(=O)c2ccc(-c3cccc(C)c3)s2)c1 | Drug metabolism [4]: metabolite_notdetected; Drug metabolism [5]: metabolite_notdetected; Drug metabolism [6]: metabolite_notdetected
– | – | – | – | – | COc1cccc(-c2ccc(C(=O)N(C)c3cccc(OC)c3)s2)c1 | Drug metabolism [4]: metabolite_notdetected; Drug metabolism [7]: metabolite_notdetected
9.41 | 29 | 327 | 16 | 11 | Cc1cccc(-c2ccc(C(=O)N(C)c3cccc(Cl)c3)s2)c1 | –
– | – | – | 5 | 4 | Cc1ccc(N(C)C(=O)c2ccc(-c3ccc(C)c(C)c3)s2)cc1 | –
0.698 | 3 | 225 | – | – | Cc1ccc(-c2ccc(C(=O)N(C)c3ccccc3C)s2)cc1 | half-life at 1 µM [10]: 22 min
– | – | – | 8 | 11 | Cc1cccc(-c2ccc(C(=O)N(C)c3cccc(C)c3)cc2)c1 | –
– | – | – | – | – | Cc1cccc(N(C)C(=O)c2ccc(-c3cccc(CO)c3)s2)c1 | Drug metabolism [11]: metabolite_notdetected
– | – | – | 11 | 34 | Cc1ccc(-c2ccc(C(=O)N(C)c3cccc(C)c3)s2)cc1 | –
– | – | – | 12 | 21 | Cc1cccc(-c2ccc(C(=O)N(C)c3cccc(C)c3)s2)c1 | Drug metabolism [5]: metabolite_notdetected
– | – | – | – | – | COc1cccc(N(C)C(=O)c2ccc(-c3cccc(OC)c3F)s2)c1 | half-life at 1 µM [10]: 12 min
– | – | – | – | – | COc1cccc(N(C)C(=O)c2ccc(-c3cccc(N(C)C)c3)s2)c1 | half-life at 3 µM [12]: 29 min
25.3 | 51 | 499 | 9 | 0 | Cc1cccc(-c2cnc(C(=O)N(C)c3cccc(C)c3)s2)c1 | half-life at 1 µM [10]: 5 min
